Source: ChEMBL document CHEMBL1142148, “Antibiotic susceptibility profile of bifidobacteria as affected by oxgall, acid, and hydrogen peroxide stress” (2007)
≈ marks a conversion by molar mass, not a printed value.

What was measured:
[1] = test system: Bifidobacterium bifidum; assay: Antimicrobial activity against 90 mins hydrogen peroxide-stressed Bifidobacterium bifidum BB12 after 18 hrs; assay type: functional
Method in brief: (§1)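 Stress applied for 90 min at 37°C under anaerobic conditions, using MRS (initial pH 6.5) containing H2O2 at each strain's own inhibitory concentration. The H2O2 level was set beforehand by microplate tolerance testing. Challenged cells were regrown in MRS for 24 h (footnote: 18 h) before MIC testing by broth microdilution. Median of four repetitions.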

[2] = test system: Bifidobacterium longum; assay: Antimicrobial activity against 90 mins hydrogen peroxide-stressed Bifidobacterium longum ATCC 15707 after 18 hrs; assay type: functional; method in brief: as §1
[3] = test system: Bifidobacterium bifidum; assay: Antimicrobial activity against 90 mins hydrogen peroxide-stressed Bifidobacterium bifidum R0071 after 18 hrs; assay type: functional; method in brief: as §1
[4] = test system: Bifidobacterium longum; assay: Antimicrobial activity against 90 mins oxgall-stressed Bifidobacterium longum P/N 601377 after 18 hrs; assay type: functional
Method in brief: (§2)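 Cells pelleted from mid-log MRS culture and resuspended in MRS (initial pH 6.5) with 0.3% (wt/vol) oxgall for 90 min anaerobically at 37°C. They were then regrown in MRS pH 6.5 for 24 h (footnote: 18 h) anaerobically and tested for MIC by the same broth microdilution assay. Median of four repetitions.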

[5] = test system: Bifidobacterium pseudolongum; assay: Antimicrobial activity against 90 mins oxgall-stressed Bifidobacterium pseudolongum ATCC 25562 after 18 hrs; assay type: functional; method in brief: as §2
[6] = test system: Bifidobacterium bifidum; assay: Antimicrobial activity against 90 mins oxgall-stressed Bifidobacterium bifidum ATCC 15696 after 18 hrs; assay type: functional; method in brief: as §2
[7] = test system: Bifidobacterium animalis; assay: Antimicrobial activity against 60 min 1 M HCl-stressed Bifidobacterium animalis ATCC 27536 after 18 hrs; assay type: functional
Method in brief: (§3)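 Mid-log MRS culture pelleted and resuspended in MRS broth brought to pH 2.0 with 1 M HCl, held anaerobically at 37°C for 60 min, then subcultured in MRS (pH 6.5) for 24 h anaerobically before MIC testing by broth microdilution (as for unstressed cells). Table footnote gives 18 h anaerobic regrowth after the stress. MIC is the median of four repetitions.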

[8] = test system: Bifidobacterium longum; assay: Antimicrobial activity against 60 min 1 M HCl-stressed Bifidobacterium longum R0175 after 18 hrs; assay type: functional; method in brief: as §3
[9] = test system: Bifidobacterium longum; assay: Antimicrobial activity against 90 mins oxgall-stressed Bifidobacterium longum ATCC 15707 after 18 hrs; assay type: functional; method in brief: as §2
[10] = test system: Bifidobacterium longum; assay: Antimicrobial activity against Bifidobacterium longum P/N 601377; assay type: functional
Method in brief: (§4)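 Broth microdilution in MRS plus 0.05% L-cysteine-HCl. Mid-log culture adjusted to OD650 0.1, giving about 2.5 × 10^4 to 5.0 × 10^4 CFU/well, then added to twofold serial dilutions of agent. Plates incubated anaerobically at 37°C for 18 h and read at OD650. MIC is the lowest concentration matching the uninoculated blank OD, taken as the median of four repeats.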

[11] = test system: Bifidobacterium bifidum; assay: Antimicrobial activity against Bifidobacterium bifidum R0071; assay type: functional; method in brief: as §4
[12] = test system: Bifidobacterium bifidum; assay: Antimicrobial activity against Bifidobacterium bifidum BB12; assay type: functional; method in brief: as §4
[13] = test system: Bifidobacterium breve; assay: Antimicrobial activity against Bifidobacterium breve R0070; assay type: functional; method in brief: as §4
[14] = test system: Bifidobacterium breve; assay: Antimicrobial activity against 90 mins hydrogen peroxide-stressed Bifidobacterium breve ATCC 15700 after 18 hrs; assay type: functional; method in brief: as §1
[15] = test system: Bifidobacterium longum; assay: Antimicrobial activity against 90 mins hydrogen peroxide-stressed Bifidobacterium longum ATCC 15708 after 18 hrs; assay type: functional; method in brief: as §1
[16] = test system: Bifidobacterium longum; assay: Antimicrobial activity against 90 mins hydrogen peroxide-stressed Bifidobacterium longum P/N 601377 after 18 hrs; assay type: functional; method in brief: as §1
[17] = test system: Bifidobacterium animalis; assay: Antimicrobial activity against 90 mins hydrogen peroxide-stressed Bifidobacterium animalis ATCC 27536 after 18 hrs; assay type: functional; method in brief: as §1
[18] = test system: Bifidobacterium bifidum; assay: Antimicrobial activity against 60 min 1 M HCl-stressed Bifidobacterium bifidum BB12 after 18 hrs; assay type: functional; method in brief: as §3
[19] = test system: Bifidobacterium thermophilum; assay: Antimicrobial activity against 90 mins oxgall-stressed Bifidobacterium thermophilum ATCC 25866 after 18 hrs; assay type: functional; method in brief: as §2
[20] = test system: Bifidobacterium pseudolongum; assay: Antimicrobial activity against 60 min 1 M HCl-stressed Bifidobacterium pseudolongum ATCC 25562 after 18 hrs; assay type: functional; method in brief: as §3
[21] = test system: Bifidobacterium breve; assay: Antimicrobial activity against Bifidobacterium breve ATCC 15700; assay type: functional; method in brief: as §4
[22] = test system: Bifidobacterium animalis; assay: Antimicrobial activity against Bifidobacterium animalis ATCC 27536; assay type: functional; method in brief: as §4
[23] = Antimicrobial activity against 90 mins oxgall-stressed Bifidobacterium infantis ATCC 15697 after 18 hrs; assay type: functional, Bifidobacterium longum subsp. infantis; conditions: Bifidobacterium longum; method in brief: as §2
[24] = test system: Bifidobacterium longum; assay: Antimicrobial activity against Bifidobacterium longum ATCC 15708; assay type: functional; method in brief: as §4
[25] = test system: Bifidobacterium bifidum; assay: Antimicrobial activity against 90 mins oxgall-stressed Bifidobacterium bifidum BB12 after 18 hrs; assay type: functional; method in brief: as §2
[26] = test system: Bifidobacterium breve; assay: Antimicrobial activity against 60 min 1 M HCl-stressed Bifidobacterium breve ATCC 15700 after 18 hrs; assay type: functional; method in brief: as §3
[27] = test system: Bifidobacterium longum; assay: Antimicrobial activity against Bifidobacterium longum ATCC 15707; assay type: functional; method in brief: as §4
[28] = test system: Bifidobacterium bifidum; assay: Antimicrobial activity against 90 mins oxgall-stressed Bifidobacterium bifidum R0071 after 18 hrs; assay type: functional; method in brief: as §2
[29] = Antimicrobial activity against 60 min 1 M HCl-stressed Bifidobacterium infantis ATCC 15697 after 18 hrs; assay type: functional, Bifidobacterium longum subsp. infantis; conditions: Bifidobacterium longum; method in brief: as §3
[30] = test system: Bifidobacterium longum; assay: Antimicrobial activity against 90 mins oxgall-stressed Bifidobacterium longum ATCC 15708 after 18 hrs; assay type: functional; method in brief: as §2
[31] = test system: Bifidobacterium breve; assay: Antimicrobial activity against 90 mins hydrogen peroxide-stressed Bifidobacterium breve R0070 after 18 hrs; assay type: functional; method in brief: as §1
[32] = test system: Bifidobacterium bifidum; assay: Antimicrobial activity against Bifidobacterium bifidum ATCC 15696; assay type: functional; method in brief: as §4
[33] = test system: Bifidobacterium breve; assay: Antimicrobial activity against 90 mins oxgall-stressed Bifidobacterium breve R0070 after 18 hrs; assay type: functional; method in brief: as §2
[34] = test system: Bifidobacterium bifidum; assay: Antimicrobial activity against 60 min 1 M HCl-stressed Bifidobacterium bifidum R0071 after 18 hrs; assay type: functional; method in brief: as §3
[35] = test system: Bifidobacterium thermophilum; assay: Antimicrobial activity against 90 mins hydrogen peroxide-stressed Bifidobacterium thermophilum ATCC 25866 after 18 hrs; assay type: functional; method in brief: as §1
[36] = test system: Bifidobacterium longum; assay: Antimicrobial activity against 60 min 1 M HCl-stressed Bifidobacterium longum ATCC 15707 after 18 hrs; assay type: functional; method in brief: as §3
[37] = test system: Bifidobacterium longum; assay: Antimicrobial activity against 90 mins oxgall-stressed Bifidobacterium longum R0175 after 18 hrs; assay type: functional; method in brief: as §2
[38] = test system: Bifidobacterium animalis; assay: Antimicrobial activity against 90 mins oxgall-stressed Bifidobacterium animalis ATCC 27536 after 18 hrs; assay type: functional; method in brief: as §2
[39] = test system: Bifidobacterium pseudolongum; assay: Antimicrobial activity against Bifidobacterium pseudolongum ATCC 25562; assay type: functional; method in brief: as §4
[40] = test system: Bifidobacterium longum; assay: Antimicrobial activity against 60 min 1 M HCl-stressed Bifidobacterium longum P/N 601377 after 18 hrs; assay type: functional; method in brief: as §3
[41] = test system: Bifidobacterium longum; assay: Antimicrobial activity against Bifidobacterium longum R0175; assay type: functional; method in brief: as §4
[42] = Antimicrobial activity against Bifidobacterium infantis ATCC 15697; assay type: functional, Bifidobacterium longum subsp. infantis; conditions: Bifidobacterium longum; method in brief: as §4
[43] = test system: Bifidobacterium breve; assay: Antimicrobial activity against 90 mins oxgall-stressed Bifidobacterium breve ATCC 15700 after 18 hrs; assay type: functional; method in brief: as §2
[44] = test system: Bifidobacterium breve; assay: Antimicrobial activity against 60 min 1 M HCl-stressed Bifidobacterium breve R0070 after 18 hrs; assay type: functional; method in brief: as §3
[45] = test system: Bifidobacterium thermophilum; assay: Antimicrobial activity against 60 min 1 M HCl-stressed Bifidobacterium thermophilum ATCC 25866 after 18 hrs; assay type: functional; method in brief: as §3
[46] = test system: Bifidobacterium thermophilum; assay: Antimicrobial activity against Bifidobacterium thermophilum ATCC 25866; assay type: functional; method in brief: as §4
[47] = test system: Bifidobacterium longum; assay: Antimicrobial activity against 90 mins hydrogen peroxide-stressed Bifidobacterium longum R0175 after 18 hrs; assay type: functional; method in brief: as §1

NC[C@@H]1O[C@H](O[C@H]2[C@@H](O)[C@H](O[C@@H]3[C@@H](O)[C@H](N)C[C@H](N)[C@H]3O[C@H]3O[C@H](CN)[C@@H](O)[C@H](O)[C@H]3N)O[C@@H]2CO)[C@H](N)[C@@H](O)[C@@H]1O [FRAMYCETIN]
MIC [1]: 250 µg/mL (≈ 407 µM) | MIC [2]: 250 µg/mL (≈ 407 µM) | MIC [3]: 125 µg/mL (≈ 203 µM) | MIC [4]: 62.5 µg/mL (≈ 102 µM) | MIC [5]: 250 µg/mL (≈ 407 µM) | MIC [6]: 250 µg/mL (≈ 407 µM) | MIC [7]: 250 µg/mL (≈ 407 µM) | MIC [8]: 250 µg/mL (≈ 407 µM) | MIC [9]: 125 µg/mL (≈ 203 µM) | MIC [10]: 125 µg/mL (≈ 203 µM) | MIC [11]: 250 µg/mL (≈ 407 µM) | MIC [12]: 250 µg/mL (≈ 407 µM) | MIC [13]: 250 µg/mL (≈ 407 µM) | MIC [14]: 250 µg/mL (≈ 407 µM) | MIC [15]: 250 µg/mL (≈ 407 µM) | MIC [16]: 125 µg/mL (≈ 203 µM) | MIC [17]: 500 µg/mL (≈ 813 µM) | MIC [18]: 125 µg/mL (≈ 203 µM) | MIC [19]: 125 µg/mL (≈ 203 µM) | MIC [20]: 250 µg/mL (≈ 407 µM) | MIC [21]: 250 µg/mL (≈ 407 µM) | MIC [22]: 250 µg/mL (≈ 407 µM) | MIC [23]: 500 µg/mL (≈ 813 µM) | MIC [24]: 250 µg/mL (≈ 407 µM) | MIC [25]: 250 µg/mL (≈ 407 µM) | MIC [26]: 125 µg/mL (≈ 203 µM) | MIC [27]: 250 µg/mL (≈ 407 µM) | MIC [28]: 62.5 µg/mL (≈ 102 µM) | MIC [29]: 250 µg/mL (≈ 407 µM) | MIC [30]: 500 µg/mL (≈ 813 µM) | MIC [31]: 250 µg/mL (≈ 407 µM) | MIC [32]: 250 µg/mL (≈ 407 µM) | MIC [33]: 62.5 µg/mL (≈ 102 µM) | MIC [34]: 250 µg/mL (≈ 407 µM) | MIC [35]: 500 µg/mL (≈ 813 µM) | MIC [36]: 500 µg/mL (≈ 813 µM) | MIC [37]: 62.5 µg/mL (≈ 102 µM) | MIC [38]: 125 µg/mL (≈ 203 µM) | MIC [39]: 250 µg/mL (≈ 407 µM) | MIC [40]: 250 µg/mL (≈ 407 µM) | MIC [41]: 250 µg/mL (≈ 407 µM) | MIC [42]: 250 µg/mL (≈ 407 µM) | MIC [43]: 125 µg/mL (≈ 203 µM) | MIC [44]: 250 µg/mL (≈ 407 µM) | MIC [45]: 250 µg/mL (≈ 407 µM) | MIC [46]: 250 µg/mL (≈ 407 µM) | MIC [47]: 125 µg/mL (≈ 203 µM)
